Assay [1] has as its system SMMC-7721. The assay can be described thus: Cytotoxicity against human SMMC7721 cells for 72 hrs under hypoxic condition by MTT assay. Particulars: SMMC-7721, 72 h. In kind it is functional, cell-based. In short, it runs like this: (§1)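 RPMI-1640 with heat-inactivated 10% FBS plus penicillin/streptomycin; hypoxia 3% O2, 5% CO2 or normoxia 20% O2, 5% CO2, 37 °C. Compounds dissolved in DMSO at 10.0 mg/mL (stock), then diluted; cells seeded 5×10³ per well. Viability read by MTT kit; IC50 taken as concentration giving 50% absorbance inhibition versus control cells.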

Assay [2] relates to SMMC-7721. The assay can be described thus: Cytotoxicity against human SMMC7721 cells for 72 hrs under normoxic condition by MTT assay. It counts as functional, cell-based. Particulars: SMMC-7721, 72 h. In short, it runs like this: as §1
Background: Formazan colour is commonly taken as a measure of viable cells.

Assay [3] deals with K562. Kind of assay: Cytotoxicity against human K562 cells for 72 hrs under hypoxic condition by MTT assay. In kind it is functional, cell-based. The note with it: K562, 72 h. In short, it runs like this: as §1
Assay [4] deals with K562. The assay can be described thus: Cytotoxicity against human K562 cells for 72 hrs under normoxic condition by MTT assay. It counts as functional, cell-based. Particulars: K562, 72 h. The method in brief: as §1
Assay [5] concerns KB. The assay can be described thus: Cytotoxicity against human KB cells for 72 hrs under hypoxic condition by MTT assay. In kind it is functional, cell-based. In short, it runs like this:
as §1

In assay [6] the test system is KB. The assay can be described thus: Cytotoxicity against human KB cells for 72 hrs under normoxic condition by MTT assay. It counts as functional, cell-based. In short, it runs like this:
as §1

In assay [7] the test system is A549. The assay can be described thus: Cytotoxicity against human A549 cells for 72 hrs under hypoxic condition by MTT assay. It counts as functional, cell-based. Particulars: A549, 72 h. The method in brief: as §1
Assay [8] concerns A549. The assay can be described thus: Cytotoxicity against human A549 cells for 72 hrs under normoxic condition by MTT assay. Particulars: A549, 72 h. In kind it is functional, cell-based. In short, it runs like this: as §1
Assay [9] relates to PC-3. The assay can be described thus: Cytotoxicity against human PC3 cells for 72 hrs under hypoxic condition by MTT assay. It counts as functional, cell-based. The note with it: PC-3, 72 h. The method in brief:
as §1

Assay [10] deals with PC-3. The assay can be described thus: Cytotoxicity against human PC3 cells for 72 hrs under normoxic condition by MTT assay. It counts as functional, cell-based. The note with it: PC-3, 72 h. The method in brief:
as §1

Assay [11] deals with K562. Kind of assay: Induction of apoptosis in human K562 cells under normoxic condition assessed as DNA fragmentation at 10 uM for 48 hrs using propidium iodide by flow cytometry. It counts as functional, cell-based. In short, it runs like this:
(§2)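 K562 held under hypoxia (3% O2, 5% CO2) or normoxia (20% O2, 5% CO2) at 37 °C, treated 48 h. Cells washed in PBS, fixed in 75% ethanol at −20 °C overnight, RNase-treated 30 min at 37 °C, PI-stained 30 min at room temperature in the dark. DNA content and apoptotic fraction read by flow cytometry.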
In general terms: A flow cytometer gives signals particle by particle.

In assay [12] the test system is K562. Kind of assay: Induction of apoptosis in human K562 cells under hypoxic condition assessed as DNA fragmentation at 10 uM for 48 hrs using propidium iodide by flow cytometry. In kind it is functional, cell-based. The method in brief: as §2
The test system of assay [13] is K562. The assay can be described thus: Induction of apoptosis in human K562 cells under normoxic condition assessed as accumulation at Sub-G1 phase at 10 uM for 48 hrs using propidium iodide by flow cytometry (reference value: 5.27%). In kind it is functional.
In assay [14] the test system is K562. The assay can be described thus: Induction of apoptosis in human K562 cells under hypoxic condition assessed as accumulation at Sub-G1 phase at 10 uM for 48 hrs using propidium iodide by flow cytometry (reference value: 13.03%). In kind it is functional.
Assay [15] concerns K562. Kind of assay: Induction of apoptosis in human K562 cells under hypoxic condition assessed as decrease in procaspase-3 level at 10 uM for 48 hrs by Western blotting. It counts as functional, cell-based. In short, it runs like this:
(§3)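 K562 treated 48 h under hypoxia (3% O2) or normoxia (20% O2), 5% CO2, 37 °C. Lysis buffer: 150 mM NaCl, 50 mM Tris-HCl pH 8.0, 2 mM EGTA, 2 mM EDTA, 25 mM NaF, 25 mM β-glycerophosphate, 0.2% Triton X-100, 0.3% NP-40, 0.1 mM PMSF. Extracts immunoblotted for procaspase-3, cleaved caspase-3, PARP and XIAP.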
On the technique in general: In western blotting, separated proteins are transferred to a membrane and probed.

Assay [16] deals with K562. Kind of assay: Induction of apoptosis in human K562 cells under hypoxic condition assessed as decrease in XIAP level at 10 uM for 48 hrs by Western blotting. It counts as functional, cell-based. In short, it runs like this: as §3
The test system of assay [17] is K562. Kind of assay: Induction of apoptosis in human K562 cells under hypoxic condition assessed as decrease in PARP level at 10 uM for 48 hrs by Western blotting. In kind it is functional, cell-based. The method in brief:
as §3

Assay [18] has as its system K562. Kind of assay: Induction of apoptosis in human K562 cells under hypoxic condition assessed as caspase-3 cleavage at 10 uM for 48 hrs by Western blotting. In kind it is functional, cell-based. In short, it runs like this:
as §3

Assay [19] relates to K562. The assay can be described thus: Induction of apoptosis in human K562 cells under hypoxic condition assessed as decrease in XIAP level at 10 uM for 48 hrs by Western blotting.
Assay [20] relates to K562. The assay can be described thus: Induction of apoptosis in human K562 cells under hypoxic condition assessed as decrease in PARP level at 10 uM for 48 hrs by Western blotting.
The test system of assay [21] is K562. Kind of assay: Induction of apoptosis in human K562 cells under hypoxic condition assessed as decrease in procaspase-3 level at 10 uM for 48 hrs by Western blotting.

pIC50: −log10 of the molar value. Calls of active or inactive are those of the source. No cut-off for these calls is given here.

In the case of `CCOCNc1n[n+]([O-])c2ccccc2[n+]1[O-]`, the pIC50 (in general, −log10 of the IC50, conventionally taken in molar units) was 5.37 in assay [1]; 4.57 in assay [2]; 5.30 in assay [3]; 4.81 in assay [4]; 4.65 in [5]; 5.55 in assay [6]. Moreover, the pIC50 in assay [7] is 5.39; in [8], 4.98; in assay [9], 5.13; in assay [10], 4.80. For the same compound, the result in assay [11], in assay [12], in assay [15], in assay [16], in assay [17] and in [18] was Active. The result in [19], in assay [20] and in assay [21] was Active. Further, the Activity in assay [13] was 14.13%; in assay [14], 33.07%.
In the case of `COc1ccc(COCNc2n[n+]([O-])c3ccccc3[n+]2[O-])cc1`, the pIC50 in assay [1] was 5.94; in assay [2], 4.66; in assay [3] it was 6.18; in [4] it was 4.70; in assay [5] it was 4.85; in assay [6] it was 5.39. The pIC50 was 5.48 in assay [7], 5.12 in assay [8], 4.28 in [9] and 4.84 in assay [10]. The result in assay [11], in [12], in assay [15], in [16], in [17] and in [18] was Active. For the same compound, the result in [19], in assay [20] and in assay [21] was Active. The Activity in assay [13] is given as 14.95%; in assay [14], 54.24%.
Turning to `[O-][n+]1nc(NCOCc2ccc(C(F)(F)F)cc2)[n+]([O-])c2ccccc21`, the pIC50 in assay [1] is 6.11; in [2], 5.02; in [3], 5.91; in assay [4] it was 4.74; in assay [5], 4.70; in assay [6] it was 6.41. The pIC50 was 5.37 in assay [7], 5.07 in [8], 5.03 in assay [9] and 5.12 in assay [10]. In addition, the outcome in assay [11], in assay [12], in assay [15], in [16], in [17] and in [18] was Active. Further, the outcome in assay [19], in [20] and in assay [21] was Active. For the same compound, the Activity in assay [13] is 9.5%; in [14] it was 32.11%.

Values taken from ChEMBL document CHEMBL1687888, “Synthesis, hypoxia-selective cytotoxicity of new 3-amino-1,2,4-benzotriazine-1,4-dioxide derivatives” (Eur J Med Chem, 2011).
